According to ChEMBL document CHEMBL4014343 (J Med Chem, 2017):
Values after ≈ are worked out from the molar mass of the structure shown. Active and inactive are the calls of the source. No cut-off for these calls is given here.

What was measured:
[1] = Solubility of the compound in water by spectrophotometric method; format: physicochemical
Method in brief: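 Ethanol standard solutions define absorbance maxima; aqueous solubility then quantified spectrophotometrically at that maximum by calibration.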

[2] = Antiproliferative activity against human LXFL 529L cells after 3 days by SRB assay; format: functional, cell-based; conditions: Homo sapiens, LXFL 529L, 72 h
MCF7 = experiment: Antiproliferative activity against human MCF7 cells after 3 days by SRB assay; format: functional, cell-based; conditions: Homo sapiens, MCF7, 72 h
CDK6/cyclin D3 = CDK6/cyclin D3 (Homo sapiens, UniProt Q00534); experiment: Inhibition of full length human N-terminal His6-tagged CDK6/N-terminal GST-tagged CyclinD3 expressed in sf21 cells after 10 mins in presence of [gamma32P]ATP by beta counting method
[3] = target: T1, Glycogen synthase kinase-3 beta (Homo sapiens, UniProt P49841); experiment: Inhibition of recombinant GSK3beta (unknown origin) after 10 mins in presence of [gamma32P]ATP by beta counting method
Method in brief: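 Recombinant kinase with 0.4 μCi [γ-32P]ATP per vial, 10 min at 30 °C; spotted on P81 paper, washed in 0.75% phosphoric acid, counted by β-scintillation. IC50 by linear regression versus solvent control; duplicates, ≥3 independent experiments.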

[4] = target: Cyclin-dependent kinase 2/cyclin E1 (Homo sapiens, UniProt P24941); experiment: Inhibition of full length human C-terminal His6-tagged CDK2/N-terminal GST-tagged CyclinE expressed in baculovirus infected sf21 cells after 10 mins in presence of [gamma32P]ATP by beta counting method
[5] = target: Cyclin-dependent kinase 1/cyclin B1 (Homo sapiens, UniProt P06493); experiment: Inhibition of full length human C-terminal His6-tagged CDK1/N-terminal GST-tagged CyclinB expressed in baculovirus infected sf21 cells after 10 mins in presence of [gamma32P]ATP by beta counting method; format: cell-based
CDK2/Cyclin A2 = CDK2/Cyclin A2 (Homo sapiens, UniProt P24941); experiment: Inhibition of full length human C-terminal His6-tagged CDK2/N-terminal GST-tagged CyclinA expressed in baculovirus infected sf21 cells after 10 mins in presence of [gamma32P]ATP by beta counting method
[6] = target: Insulin-like growth factor 1 receptor (Homo sapiens, UniProt P08069); experiment: Inhibition of IGF1R (unknown origin) by ADP-Glo assay
Method in brief: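 Isolated IGF-1R activity measured by luminescent ADP-Glo readout per manufacturer's protocol; IC50 from concentration-response (mean ± deviation reported).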

[7] = target: T1, Glycogen synthase kinase-3 beta; experiment: Inhibition of human N-terminal GST/His6-tagged GSK3beta (M1 to T420 residues) expressed in baculovirus infected sf9 cells at 1 uM using RBER-IRStide as substrate by filter binding assay
Method in brief: (§1)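 Single-point profiling at 1 μM in a 22-kinase panel, performed externally by ProQinase; activity read as residual percent of control.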

[8] = target: Cyclin-dependent kinase 4/cyclin D1 (Homo sapiens) (UniProt P11802+P24385); experiment: Inhibition of recombinant human N-terminal GST-tagged CDK4 (S4 to E303 residues)/Cyclin D1 (Q4 to I295 residues) expressed in sf9 cells at 1 uM using RB-CTF as substrate by filter binding assay; method in brief: as §1
[9] = target: Fibroblast growth factor receptor 1 (Homo sapiens) (UniProt P11362); experiment: Inhibition of human N-terminal GST/His6-tagged FGFR1 (G400 to R820 residues) expressed in baculovirus infected sf9 cells at 1 uM using Poly(Glu,Tyr)4:1 as substrate by filter binding assay; method in brief: as §1
[10] = target: Aurora kinase B (Homo sapiens) (UniProt Q96GD4); experiment: Inhibition of human N-terminal GST/His6-tagged Aurora B (A2 to A344 residues) expressed in sf9 cells at 1 uM using tetra(LRRLSLG) as substrate by filter binding assay; method in brief: as §1
[11] = target: Cyclin-dependent kinase 1/cyclin B1 (Homo sapiens) (UniProt P06493+P14635); experiment: Inhibition of recombinant human N-terminal GST/His6-tagged CDK1 (M1 to M297 residues)/Cyclin B1 (M1 to V433 residues) expressed in sf9 cells at 1 uM using RB-CTF as substrate by filter binding assay; method in brief: as §1
[12] = target: Cyclin-dependent kinase 5/CDK5 activator 1 (Homo sapiens) (UniProt Q00535+Q15078); experiment: Inhibition of recombinant human N-terminal GST-tagged CDK5 (M1 to P292 residues)/p35NCK (M1 to R307 residues) expressed in baculovirus infected sf9 cells at 1 uM using RB-CTF as substrate by filter binding assay; method in brief: as §1
[13] = target: T2, Aurora kinase C (Homo sapiens) (UniProt Q9UQB9); experiment: Inhibition of human N-terminal GST-tagged Aurora B (M1 to S27 residues) expressed in sf9 cells at 1 uM using CDC25C-derived peptide as substrate by filter binding assay; method in brief: as §1
T2 sequence (whole entry): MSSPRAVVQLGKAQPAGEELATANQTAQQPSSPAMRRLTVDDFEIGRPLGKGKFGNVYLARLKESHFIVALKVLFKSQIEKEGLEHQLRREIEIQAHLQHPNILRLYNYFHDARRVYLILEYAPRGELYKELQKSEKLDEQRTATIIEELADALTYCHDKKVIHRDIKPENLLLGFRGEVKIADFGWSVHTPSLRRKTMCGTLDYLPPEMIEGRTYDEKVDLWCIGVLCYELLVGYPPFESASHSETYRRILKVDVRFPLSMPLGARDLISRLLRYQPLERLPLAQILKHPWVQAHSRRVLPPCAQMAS

[14] = target: Serine/threonine-protein kinase Chk2 (Homo sapiens) (UniProt O96017); experiment: Inhibition of CHK2 (unknown origin) at 1 uM; method in brief: as §1
[15] = target: CDK2/Cyclin A2 (Homo sapiens) (UniProt P24941+P20248); experiment: Inhibition of recombinant human N-terminal GST-tagged CDK2 (M1 to L298 residues)/Cyclin A2 (M1 to L432 residues) expressed in baculovirus infected sf9 cells at 1 uM using Histone H1 as substrate by filter binding assay; method in brief: as §1
[16] = target: T3, Aurora kinase A (Homo sapiens) (UniProt O14965); experiment: Inhibition of human N-terminal GST/His6-tagged Aurora A (M1 to S403 residues) expressed in baculovirus infected sf9 cells at 1 uM using tetra(LRRLSLG) as substrate by filter binding assay; method in brief: as §1
T3 sequence (whole entry): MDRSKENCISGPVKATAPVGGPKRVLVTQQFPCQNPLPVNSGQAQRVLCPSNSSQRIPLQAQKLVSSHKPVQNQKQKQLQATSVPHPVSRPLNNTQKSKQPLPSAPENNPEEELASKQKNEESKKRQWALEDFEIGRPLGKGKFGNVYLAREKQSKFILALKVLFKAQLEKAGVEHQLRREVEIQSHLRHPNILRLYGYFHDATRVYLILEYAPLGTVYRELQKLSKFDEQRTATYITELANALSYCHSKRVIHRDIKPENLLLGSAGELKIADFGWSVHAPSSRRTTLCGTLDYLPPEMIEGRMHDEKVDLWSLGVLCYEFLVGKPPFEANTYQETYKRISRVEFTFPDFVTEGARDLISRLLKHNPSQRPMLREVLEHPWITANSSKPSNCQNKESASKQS

[17] = target: Cyclin-dependent kinase 2/cyclin E1 (Homo sapiens) (UniProt P24864+P24941); experiment: Inhibition of recombinant human N-terminal GST-tagged CDK2 (M1 to L298 residues)/Cyclin E1 (M1 to A395 residues) expressed in sf9 cells at 1 uM using RB-CTF as substrate by filter binding assay; method in brief: as §1

Structure (SMILES)	solubility [1]	IC50 [2]	IC50 (MCF7)	further results
O=C1Nc2ccccc2/C1=C1/Nc2ccccc2/C1=N\OCCCCO	0.1 µg/mL (≈ 0.286 µM)	2600 nM		
O=C1Nc2ccccc2/C1=C1/Nc2ccc(O)cc2/C1=N\O	2.7 µg/mL (≈ 9.21 µM)		3600 nM	
Cc1ccc2c(c1)/C(=C1/Nc3ccccc3/C1=N\OCCO[C@@H]1O[C@H](CO)[C@@H](O)[C@H](O)[C@H]1O)C(=O)N2	2 µg/mL (≈ 4.02 µM)	2000 nM	1500 nM	IC50 (CDK6/cyclin D3): 1650 nM; IC50 [3]: 290 nM; IC50 [4]: 920 nM; IC50 [5]: > 10000 nM; IC50 (CDK2/Cyclin A2): 9300 nM
O=C1Nc2ccccc2/C1=C1/Nc2ccccc2/C1=N\O	0.12 µg/mL (≈ 0.433 µM)			IC50 [6]: 5300 nM
O=C1Nc2ccc(O)cc2/C1=C1/Nc2ccccc2/C1=N\OCCO[C@@H]1O[C@H](CO)[C@@H](O)[C@H](O)[C@H]1O	5 µg/mL (≈ 10 µM)	1200 nM		
CN1CCN(C(=O)c2ccc3c(c2)C(=O)/C(=C2/C(=O)Nc4ccccc42)N3)CC1	23.9 µg/mL (≈ 61.5 µM)		17900 nM	
O=C1Nc2ccccc2/C1=C1/Nc2ccccc2/C1=N\OCCC(O)CO (stereo unspecified)	3 µg/mL (≈ 8.21 µM)	650 nM		IC50 [4]: 230 nM
O=C1Nc2ccc(C(=O)O)cc2/C1=C1/Nc2ccc(C(=O)O)cc2C1=O	0.6 µg/mL (≈ 1.71 µM)		> 100000 nM	
O=C1Nc2ccccc2/C1=C1/Nc2ccc(C(=O)O)cc2/C1=N\O	< 1 µg/mL			
Cc1ccc2c(c1)NC(=O)/C2=C1\Nc2ccccc2\C1=N/O				inhibition [7]: Active; inhibition [8]: Active; inhibition [9]: Active; inhibition [10]: Active; inhibition [11]: Active; inhibition [12]: Active; inhibition [13]: Active; inhibition [14]: Active; inhibition [15]: Active; inhibition [16]: Active; inhibition [17]: Active
COc1ccc2c(c1)C(=O)/C(=C1/C(=O)Nc3ccc(OC)cc31)N2			6000 nM	
COc1ccc2c(c1)/C(=C1/Nc3ccccc3/C1=N\OCC(O)CO)C(=O)N2 (stereo unspecified)	50 µg/mL (≈ 131 µM)	530 nM	300 nM	IC50 [4]: 43 nM
CN(C)c1ccc(NCCO/N=C2/C(=C3/C(=O)Nc4ccccc43)Nc3ccccc32)cc1	1.4 µg/mL (≈ 3.19 µM)	5100 nM		
O=C1Nc2ccccc2/C1=C1/Nc2ccc(O)cc2C1=O	7.3 µg/mL (≈ 26.2 µM)		10700 nM	
COc1ccc2c(c1)/C(=C1/Nc3ccccc3/C1=N\OCCN1CCN(C)CC1)C(=O)N2.Cl	> 25000 µg/mL		890 nM	
